Values joined by “and” are separate entries in the source; they are usually repeats but may differ in a detail not shown here. Equal values may be shown once.
Experiments:
L1210 [1] = assay: Cytotoxicity against sensitive L1210 murine leukemia cells by MTT assay; format: functional, cell-based, Mus musculus
Outline: (§1)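 Murine L1210 leukemia cells, drug-sensitive and multidrug-resistant (MDR) sublines, tested in culture. Viability read by MTT assay. Values reported as IC50 in µM.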

L1210 [2] = assay: Cytotoxicity against multidrug resistant (MDR) L1210 murine leukemia cells by MTT assay; format: functional, cell-based, Mus musculus; outline: as §1
RPMI-8226 = assay: Cytotoxicity against sensitive human myeloma 8226/S cells by MTT assay

Work on N#CC1CN1 (stereo not drawn) yielded an IC50 (L1210 [1]; Mus musculus, L1210) of over 500 µM and an IC50 (L1210 [2]; Mus musculus, L1210) of over 500 µM.

Compound CNC(=O)N1CC1C#N (stereo not drawn) has an IC50 (L1210 [1]; Mus musculus, L1210) of 25.1 µM, an IC50 (RPMI-8226) of 15.5 µM and an IC50 (L1210 [2]; Mus musculus, L1210) of 36.7 µM.

In the case of O=C(Nc1ccccc1)N1CC1, the IC50 (L1210 [2]; l1210) is reported as 5.8 µM and 28.4 µM.

N#CC1CN1C(=O)Nc1ccccc1 (stereo not drawn) showed an IC50 (L1210 [1]; l1210) of 38.4 µM and an IC50 (L1210 [2]; l1210) of 41.2 µM.

C[N+](C)(C)C(CSCC(C#N)NC(=O)Nc1ccccc1)C(=O)[O-] (stereo not drawn) gave an IC50 (L1210 [1]; Mus musculus, L1210) of 73.9 µM, an IC50 (RPMI-8226) of 44.9 µM and an IC50 (L1210 [2]; Mus musculus, L1210) of over 500 µM.

For NC(=O)N1CC1C1=NC(C(=O)O)CS1 (stereo not drawn), the IC50 (L1210 [1]; Mus musculus, L1210) was over 500 µM and the IC50 (L1210 [2]; Mus musculus, L1210) was over 500 µM.

In the case of CNC(=O)N1CC1C1=NC(C(=O)O)CS1 (stereo not drawn), the IC50 (L1210 [1]; Mus musculus, L1210) is reported as over 500 µM and the IC50 (L1210 [2]; Mus musculus, L1210) is reported as over 500 µM.

N#CC1CN1C(N)=O (stereo not drawn) showed an IC50 (L1210 [1]; Mus musculus, L1210) of over 500 µM, an IC50 (RPMI-8226) of over 500 µM and an IC50 (L1210 [2]; Mus musculus, L1210) of over 500 µM.

CC(=O)NC(CSCC1NC(=O)NC1=O)C(=O)O (stereo not drawn) showed an IC50 (L1210 [1]; Mus musculus, L1210) of 73.7 µM, an IC50 (RPMI-8226) of 56.3 µM and an IC50 (L1210 [2]; Mus musculus, L1210) of 116 µM.

O=C(O)C1CSC(C2CN2)=N1 (stereo not drawn) was tested, and the IC50 (L1210 [1]; Mus musculus, L1210) was over 500 µM and the IC50 (L1210 [2]; Mus musculus, L1210) was over 500 µM.

— ChEMBL document CHEMBL1146638, “Chemical basis for the biological activity of imexon and related cyanoaziridines” (J Med Chem, 2004)
